Source: ChEMBL document CHEMBL4024773, “The Magic of Crystal Structure-Based Inhibitor Optimization: Development of a Butyrylcholinesterase Inhibitor with Picomolar Affinity and in Vivo Activity” (J Med Chem, 2018)
pIC50, pKi: −log10 of the molar value. Calls of active or inactive are those of the source. No cut-off for these calls is given here.

Key:
[1] = human, hepatocytes, 2 h
Cholinesterase [2] = biological target: T1, Cholinesterase (Homo sapiens, UniProt P06276); experiment: Competitive inhibition of recombinant human BChE using butyrylthiocholine iodide as substrate at pH 8 by stopped flow assay
T1 sequence (P06276 whole entry): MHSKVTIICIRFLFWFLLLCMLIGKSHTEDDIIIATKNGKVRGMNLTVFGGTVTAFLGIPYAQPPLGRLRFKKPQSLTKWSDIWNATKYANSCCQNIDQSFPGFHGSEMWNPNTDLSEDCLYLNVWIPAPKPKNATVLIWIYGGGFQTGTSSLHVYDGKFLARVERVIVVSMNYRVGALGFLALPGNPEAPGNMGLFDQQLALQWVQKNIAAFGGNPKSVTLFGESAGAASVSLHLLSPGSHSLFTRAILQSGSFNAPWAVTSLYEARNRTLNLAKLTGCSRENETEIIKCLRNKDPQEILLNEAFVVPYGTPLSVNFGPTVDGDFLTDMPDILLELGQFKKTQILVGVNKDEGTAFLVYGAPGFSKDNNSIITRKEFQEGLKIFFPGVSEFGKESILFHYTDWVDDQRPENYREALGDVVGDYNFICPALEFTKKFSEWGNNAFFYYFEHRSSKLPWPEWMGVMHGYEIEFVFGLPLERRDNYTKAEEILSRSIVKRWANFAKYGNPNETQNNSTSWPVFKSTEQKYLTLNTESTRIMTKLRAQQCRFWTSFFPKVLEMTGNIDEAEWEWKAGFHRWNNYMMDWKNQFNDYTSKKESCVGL

Cholinesterase [3] = biological target: T1, Cholinesterase; experiment: Inhibition of recombinant human BChE using butyrylthiocholine iodide as substrate preincubated for 300 secs followed by substrate addition measured for 1 min by Ellman's method
Acetylcholinesterase = biological target: T2, Acetylcholinesterase (Mus musculus, UniProt P21836); experiment: Inhibition of mouse AChE using acetylthiocholine iodide as substrate preincubated for 300 secs followed by substrate addition measured for 1 min by Ellman's method
T2 sequence (P21836 whole entry): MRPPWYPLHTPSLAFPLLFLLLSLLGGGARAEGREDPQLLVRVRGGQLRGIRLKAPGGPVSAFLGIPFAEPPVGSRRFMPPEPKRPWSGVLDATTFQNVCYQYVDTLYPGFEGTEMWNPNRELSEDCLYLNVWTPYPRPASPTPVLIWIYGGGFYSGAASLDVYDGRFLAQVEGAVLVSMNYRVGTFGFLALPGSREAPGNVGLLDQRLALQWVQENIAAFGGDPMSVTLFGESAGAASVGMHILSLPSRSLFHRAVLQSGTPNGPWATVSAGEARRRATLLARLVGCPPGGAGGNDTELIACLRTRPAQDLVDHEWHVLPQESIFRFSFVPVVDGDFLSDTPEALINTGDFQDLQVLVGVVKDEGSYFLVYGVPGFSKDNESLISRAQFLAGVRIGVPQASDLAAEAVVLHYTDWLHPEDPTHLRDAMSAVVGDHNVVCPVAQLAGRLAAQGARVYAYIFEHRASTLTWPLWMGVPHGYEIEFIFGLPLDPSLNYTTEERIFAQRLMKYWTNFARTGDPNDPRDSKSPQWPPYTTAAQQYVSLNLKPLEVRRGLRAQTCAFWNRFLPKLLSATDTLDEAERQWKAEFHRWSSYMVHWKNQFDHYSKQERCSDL
Outline: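 Inhibition of murine AChE measured by the Ellman method with acetylthiocholine iodide as substrate. IC50 determined only where inhibition reached at least 50% at 10 µM. Otherwise recorded as IC50 >10 µM.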

[4] = biological target: Butyrylcholinesterase (Rattus norvegicus) (UniProt Q9JKC1); settings: 300 uM
Chain of Butyrylcholinesterase (Rattus norvegicus) (Q9JKC1 as listed by the source): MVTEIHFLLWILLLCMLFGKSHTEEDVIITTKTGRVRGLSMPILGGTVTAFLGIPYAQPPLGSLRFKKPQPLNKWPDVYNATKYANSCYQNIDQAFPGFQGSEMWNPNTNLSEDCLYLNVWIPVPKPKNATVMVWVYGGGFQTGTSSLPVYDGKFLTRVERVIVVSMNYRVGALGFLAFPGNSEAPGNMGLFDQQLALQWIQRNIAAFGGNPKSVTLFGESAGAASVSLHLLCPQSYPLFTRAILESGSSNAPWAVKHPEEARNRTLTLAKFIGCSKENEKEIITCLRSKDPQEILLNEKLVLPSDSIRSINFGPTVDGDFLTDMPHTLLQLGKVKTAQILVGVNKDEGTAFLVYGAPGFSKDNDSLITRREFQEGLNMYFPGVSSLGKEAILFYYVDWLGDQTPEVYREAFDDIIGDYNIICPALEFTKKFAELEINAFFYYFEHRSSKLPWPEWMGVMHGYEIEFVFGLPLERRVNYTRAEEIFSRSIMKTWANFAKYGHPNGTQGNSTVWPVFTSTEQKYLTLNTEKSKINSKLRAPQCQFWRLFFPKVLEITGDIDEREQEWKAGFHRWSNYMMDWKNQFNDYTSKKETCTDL

Mus musculus [5] = experiment: Reversal of scopolamine-induced memory loss in C57BL/6J mouse assessed as decrease in escape latency time at 10 mg/kg, ip administered 60 mins prior to test post scopolamine-challenge measured on day 7 by Morris water maze test; type: functional, organism-based
Mus musculus [6] = experiment: Reversal of scopolamine-induced memory impairment in C57BL/6J mouse assessed as decrease in traveled distance to reach the escape platform at 10 mg/kg, ip administered 60 mins prior to test post scopolamine challenge measured on day 7 by Morris water maze test; type: functional, organism-based
[7] = Drug level in cryopreserved human hepatocytes treated with HCl salt of (+/-)-N-((1-(2,3-Dihydro-1H-inden-2-yl)piperidin-3-yl)methyl)-N-(2-(dimethylamino)ethyl)-2-naphthamide Dichloride at 1 uM after 120 mins by HPLC-MS/MS analysis; type: ADME, cell-based, Hepatocyte; settings: 2 h
Outline: (§1)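 Flurazepam, naloxone and propranolol, which are high-extraction […] references, served as positive controls.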

[8] = Half life in human plasma at 1 uM by HPLC-MS/MS analysis; type: ADME, cell-free
[9] = Drug metabolism in cryopreserved human hepatocytes assessed as (+/-)-N-((1-(2,3-Dihydro-1H-inden-2-yl)piperidin-3-yl)methyl)-N-(2-(methylamino)ethyl)-2-naphthamide dihydrochloride formation at 1 uM after 120 mins by HPLC-MS/MS analysis; type: ADME, cell-based, Hepatocyte; settings: 2 h
Outline: as §1

Mus musculus [10] = experiment: Toxicity in Albino Swiss CD-1 mouse assessed as reduction in locomotor activity by measuring number of light beam crossings at 30 mg/kg, ip measured at 24 to 30 mins post dose; type: organism-based; settings: in vivo
Outline: (§2)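 Mice were given 30 mg/kg intraperitoneally, the same dose used in the Morris water-maze task. Safety was assessed with a locomotor activity test monitored over time, rotarod at 6, 18 and 24 rpm, and observation for acute cholinergic adverse signs.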

in vitro [11] = settings: human, SH-SY5Y cells
Brain = settings: rat, in vivo, ip, 10 mg/kg, 1 h
[12] = Ratio of drug level in brain to plasma in Wistar Han rat at 10 mg/kg, ip after 1 hr by LC-MS/MS analysis; type: ADME, organism-based; settings: read-out: BPR
Outline: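 Rats received a single intraperitoneal injection of 10 mg/kg. Brain tissue (µg/kg) and blood plasma (µg/L) concentrations were measured 1 h later and reported as mean ±SEM. The brain-to-plasma ratio was calculated from these concentrations.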

Mus musculus [13] = experiment: Reversal of scopolamine-induced hyperlocomotion in C57BL/6J mouse assessed as speed of swimming at 30 mg/kg, ip administered 60 mins prior to test post scopolamine challenge measured on day 7 by Morris water maze test (reference value: 0.20 meter/s); type: functional
in vitro [14] = settings: human, HepG2 cells
[15] = Drug uptake in Wistar Han rat plasma at 10 mg/kg, ip after 1 hr by LC-MS/MS analysis; type: ADME, organism-based
[16] = Apparent permeability across apical to basolateral side in human Caco2 cells at 100 uM after 20 mins by fluorescein dye based HPLC-UV analysis; type: ADME, cell-based; settings: Caco-2
Outline: (§3)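 Caco-2 permeability (Papp) was measured bidirectionally, absorptive apical-to-basolateral and eliminatory basolateral-to-apical. The efflux ratio was calculated as Papp(B–A)/Papp(A–B).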

[17] = Apparent intrinsic clearance in cryopreserved human hepatocytes assessed per million cells at 1 uM after 120 mins by HPLC-MS/MS analysis; type: ADME, cell-based, Hepatocyte; settings: 2 h
Outline: as §1

Mus musculus [18] = experiment: Toxicity in Albino Swiss CD-1 mouse assessed as motor impairment at 30 mg/kg, ip using rod revolving at 6, 18, or 24 rpm after 60 mins by rotarod test; type: organism-based; settings: in vivo, 1 h
Outline: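 Rotarod test in mice given 30 mg/kg intraperitoneally, the dose used in the water maze tests. Motor performance recorded at rod speeds of 6, 18 and 24 rpm.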

[19] = Apparent permeability across basolateral to apical side in human Caco2 cells at 100 uM after 20 mins by fluorescein dye based HPLC-UV analysis; type: ADME, cell-based; settings: Caco-2
Outline: as §3

Mus musculus [20] = experiment: Toxicity in Albino Swiss CD-1 mouse assessed as acute adverse cholinergic effects at 30 mg/kg, ip; type: organism-based; settings: in vivo
Outline: as §2

[21] = Half life in cryopreserved human hepatocytes at 1 uM after 120 mins by HPLC-MS/MS analysis; type: ADME, cell-based, Hepatocyte
Outline: as §1

[22] = Protein binding in human plasma at 10 uM after 4 hrs by HPLC-MS/MS analysis; type: ADME, cell-free; settings: read-out: PPB (converted)
[23] = Stability of the compound in human plasma assessed as compound remaining at 1 uM after 120 mins by HPLC-MS/MS analysis; type: ADME, cell-free; settings: read-out: Stability
Cholinesterase [24] = biological target: T1, Cholinesterase; settings: 5 to 10 nM
Mus musculus [25] = experiment: Reversal of scopolamine-induced hyperlocomotion in C57BL/6J mouse assessed as speed of swimming at 10 mg/kg, ip administered 60 mins prior to test post scopolamine challenge measured on day 7 by Morris water maze test (reference value: 0.20 meter/s); type: functional
[26] = Efflux ratio of apparent permeability from basolateral to apical side over apical to basolateral side in human Caco2 cells; type: ADME, cell-based; settings: Caco-2

For O=c1cc(C(F)(F)F)c2ccc(O)cc2o1, the Stability [1] was “Unstable”.
With c1ccc2c(NCCCCCCCNc3c4c(nc5ccccc35)CCCC4)c3c(nc2c1)CCCC3 the pKi (Cholinesterase [2]) was 9.79.
With COCCN(CC1CCN(Cc2ccccc2)CC1)C(=O)c1ccc2ccccc2c1 the pIC50 (Cholinesterase [3]) was 6.15 and the pIC50 (Acetylcholinesterase) was under 5.00.
For COCCN(CC1CCCN(Cc2ccccc2)C1)S(=O)(=O)c1ccc2ccccc2c1 (configuration not stated), the inhibition [4] was “Active” and the pIC50 (Acetylcholinesterase) was under 5.00.
In the case of COc1cc2c(cc1OC)C(=O)C(CC1CCN(Cc3ccccc3)CC1)C2 (configuration not stated), the Activity (Mus musculus [5]) was “Active” and the Activity (Mus musculus [6]) was “Active”.
Work on COCCN(CC1CCCN(Cc2ccccc2)C1)C(=O)c1ccc2ccccc2c1 (racemic) yielded a pIC50 (Cholinesterase [3]) of 6.64 and a pIC50 (Acetylcholinesterase) of under 5.00.
Work on COCCN(CC1CCCN(C2Cc3ccccc3C2)C1)C(=O)c1ccc2cc(Br)ccc2c1 (racemic) yielded a pIC50 (Cholinesterase [3]) of 6.39 and a pIC50 (Acetylcholinesterase) of under 5.00.
In the case of CNCCN(CC1CCCN(C2Cc3ccccc3C2)C1)C(=O)c1ccc2ccccc2c1.Cl.Cl (racemic), the Drug metabolism [7] was “Metabolite_Detected” and the pIC50 (Cholinesterase [3]) was 7.74.
In the case of O=C(NCC1CCCN(Cc2ccccc2)C1)c1ccc2ccccc2c1 (racemic), the pIC50 (Cholinesterase [3]) was 5.84 and the pIC50 (Acetylcholinesterase) was under 5.00.
O=C(NCC1CCCN(C2Cc3ccccc3C2)C1)c1cccc2ccccc12 (racemic) showed a pIC50 (Cholinesterase [3]) of 7.17 and a pIC50 (Acetylcholinesterase) of under 5.00.
For O=C(NCC1CCCN(Cc2nc3ccccc3s2)C1)c1ccc2ccccc2c1 (racemic), the pIC50 (Cholinesterase [3]) was 6.20 and the pIC50 (Acetylcholinesterase) was under 5.00.
In the case of CN(C)CCN(CC1CCCN(C2Cc3ccccc3C2)C1)C(=O)c1ccc2ccccc2c1.Cl (racemic), the half-life at 1 µM [8] was over 2 h, the Drug metabolism [9] was “Metabolite_Detected” and the Activity (Mus musculus [10]) was “Toxic”. It also gave a CC50 at 48 h (in vitro [11]) of 6630 nM, a Drug uptake (Brain) of 248 µg/kg and a Kp at 1 h [12] of 1.47. For the same compound, the Activity (Mus musculus [13]) was 0.18 meter/s, the CC50 at 24 h (in vitro [14]) was 33900 nM and the concentration at 1 h [15] was 169 ng/mL. The Papp A→B at 20 min, 100 µM [16] was 28 ×10⁻⁶ cm/s, the “CLH(app)” value [17] was under 8.2 µL/min and the Activity (Mus musculus [18]) was “Non-Toxic”. The Papp B→A at 20 min, 100 µM [19] was 46.1 ×10⁻⁶ cm/s, the Activity (Mus musculus [20]) was “Non-Toxic” and the half-life at 1 µM [21] was over 2 h. It also gave a fraction unbound at 4 h, 10 µM [22] of 0.07 and a remaining at 2 h, 1 µM [23] of 76%.
In the case of CN(C)CCN(CC1CCCN(C2Cc3ccccc3C2)C1)C(=O)c1ccc2ccccc2c1 (racemic), the pIC50 (Acetylcholinesterase) was under 5.00.
In the case of COCCCN(CC1CCCN(C2Cc3ccccc3C2)C1)C(=O)c1ccc2ccccc2c1 (racemic), the pIC50 (Cholinesterase [3]) was 7.42 and the pIC50 (Acetylcholinesterase) was under 5.00.
With COCCN(CC1CCCN(C2Cc3ccccc3C2)C1)C(=O)c1ccc2ccccc2c1 (single isomer, unassigned; (+)) the deltaG (Cholinesterase [24]) was -11.9 kcal/mol.
COc1cc2c(cc1OC)C(=O)C(CC1CCN(Cc3ccccc3)CC1)C2.Cl (configuration not stated) [DONEPEZIL HYDROCHLORIDE] showed an Activity (Mus musculus [25]) of 0.15 meter/s.
COc1cc2c(cc1OC)C(=O)C(CC1CCN(Cc3ccccc3)CC1)C2 (configuration not stated) [DONEPEZIL] showed a concentration at 1 h [15] of 2 to 300 ng/mL.
In the case of CCN(CC)CCN1C(=O)CN=C(c2ccccc2F)c2cc(Cl)ccc21 [FLURAZEPAM], the Stability [1] was “Unstable”.
COC(=O)c1ccccc1-c1c2ccc(=N)cc-2oc2cc(N)ccc12.Cl [RHODAMINE123] showed an efflux ratio [26] of 7.3, a Papp A→B at 20 min, 100 µM [16] of 1.1 ×10⁻⁶ cm/s and a Papp B→A at 20 min, 100 µM [19] of 7.7 ×10⁻⁶ cm/s.
